Active and inactive are the calls of the source. No cut-off for these calls is given here.

Data set [1] deals with Macrophage. Put plainly: Induction of APO-AI-dependent cholesterol efflux in mouse macrophages. Type of data set: functional, cell-based. An outline of the steps:
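Peritoneal macrophages labelled 24 h with [3H]cholesterol (1.0 µCi/mL) plus ACAT inhibitor 58-035 (2 µg/mL), with compound. Then 2–4 h equilibration in label-free medium with compound. Efflux for 4 h into DMEM/0.2% BSA with or without apoAI (15 µg/mL). apoAI-dependent efflux = medium radioactivity as % of total cell plus medium. Triplicate.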

Data set [2] deals with T1, Oxysterols receptor LXR-beta (Homo sapiens) (UniProt P55055).
T1 sequence (whole entry): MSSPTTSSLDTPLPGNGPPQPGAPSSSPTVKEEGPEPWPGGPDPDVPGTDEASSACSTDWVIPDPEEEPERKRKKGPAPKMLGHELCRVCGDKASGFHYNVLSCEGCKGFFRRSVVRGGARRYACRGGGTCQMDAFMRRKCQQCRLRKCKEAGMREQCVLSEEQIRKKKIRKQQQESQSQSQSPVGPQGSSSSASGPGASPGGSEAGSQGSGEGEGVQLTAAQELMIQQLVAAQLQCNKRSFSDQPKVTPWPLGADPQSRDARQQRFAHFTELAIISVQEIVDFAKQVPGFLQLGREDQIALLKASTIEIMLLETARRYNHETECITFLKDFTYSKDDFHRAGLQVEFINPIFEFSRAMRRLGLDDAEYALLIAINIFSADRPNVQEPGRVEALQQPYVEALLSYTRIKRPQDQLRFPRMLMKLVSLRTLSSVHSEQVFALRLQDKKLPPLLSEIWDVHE
Put plainly: Activity at human LXRbeta by Gal4 transactivation assay relative to GW-3965. The method, boiled down: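 GAL4 DBD fused to hLXRα or hLXRβ LBD in pcDNA3, co-transfected into HepG2 with luciferase reporter. Cells in DMEM with 10% lipoprotein-deficient FBS, 7.5 µM lovastatin, 100 µM mevalonic acid. Ligand added 24 h post-transfection as 11-point curves from 10 µM; luciferase read after 16 h. Run in quadruplicate. %E = max fold induction vs max fold induction of reference dual agonist in same experiment.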

For data set [3], the target named is T2, Glucocorticoid receptor (Homo sapiens) (UniProt P04150).
T2 sequence (whole entry): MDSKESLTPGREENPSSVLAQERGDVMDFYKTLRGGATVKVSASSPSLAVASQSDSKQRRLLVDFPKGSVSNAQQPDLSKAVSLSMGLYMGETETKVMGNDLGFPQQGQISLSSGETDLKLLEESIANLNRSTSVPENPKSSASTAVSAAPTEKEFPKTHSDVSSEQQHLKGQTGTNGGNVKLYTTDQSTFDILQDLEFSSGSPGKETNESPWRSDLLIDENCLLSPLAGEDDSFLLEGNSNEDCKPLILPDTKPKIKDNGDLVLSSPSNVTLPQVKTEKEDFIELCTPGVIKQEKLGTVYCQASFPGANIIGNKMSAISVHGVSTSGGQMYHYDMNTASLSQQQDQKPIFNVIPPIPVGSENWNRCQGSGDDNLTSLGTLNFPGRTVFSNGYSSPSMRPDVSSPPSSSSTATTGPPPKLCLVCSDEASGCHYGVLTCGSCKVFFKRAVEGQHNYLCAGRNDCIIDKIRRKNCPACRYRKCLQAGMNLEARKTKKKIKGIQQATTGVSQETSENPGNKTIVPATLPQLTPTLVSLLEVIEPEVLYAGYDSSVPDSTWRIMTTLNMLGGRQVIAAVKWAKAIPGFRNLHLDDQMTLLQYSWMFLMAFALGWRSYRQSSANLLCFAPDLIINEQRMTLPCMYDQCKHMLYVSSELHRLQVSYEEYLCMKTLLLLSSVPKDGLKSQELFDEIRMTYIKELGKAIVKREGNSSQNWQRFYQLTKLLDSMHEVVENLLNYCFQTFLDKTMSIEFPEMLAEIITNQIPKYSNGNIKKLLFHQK
The experiment in a line: Activity at GR by cell based assay. In kind it is functional.

Data set [4] deals with Macrophage. The experiment in a line: Induction of ABCA1 gene expression in LXRbeta deficient mouse macrophages. In kind it is functional, cell-based. The method, boiled down:
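Thioglycollate-elicited peritoneal macrophages from LXR-null mice, plated 24 h. Treated as for THP-1 without PMA: 2% lipoprotein-deficient serum medium, compound in DMSO for 24 h. ABCA1 mRNA by TaqMan qRT-PCR with 36B4 control, fold vs DMSO. Two concentrations used.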

A short description of data set [5]: Clearance in C57BL/6 mouse at 5 mg/kg, iv. Type of data set: ADME, organism-based. Also on record: dose 5 mg/kg, route intravenous. To be noted: in vivo. The method, boiled down: (§1)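 Mouse PK study, IV and PO; compound formulated at 2.5 mg/mL in PEG300/Tween 80 (4:1). IV dose 5 mpk (AUC, Cmax, clearance, Vss); oral dose 20 mpk (AUC, Cmax, bioavailability, t1/2).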

Data set [6] addresses Retinoid X receptor (Homo sapiens) (UniProt P28702+P48443+P19793). The experiment in a line: Activity at RXR by cell based assay.
Data set [7] in a line: Half life in C57BL/6 mouse at 20 mg/kg, po. In kind it is ADME, organism-based. Also on record: dose 20 mg/kg, route oral. To be noted: in vivo. The method, boiled down:
as §1

Data set [8] is described as follows: AUC in C57BL/6 mouse at 5 mg/kg, iv. The conditions noted are these: plasma. Also on record: dose 5 mg/kg, route intravenous. In kind it is ADME, organism-based. An outline of the steps:
as §1

Data set [9] has as its target T3, Nuclear receptor subfamily 1 group I member 2 (Homo sapiens, UniProt O75469).
T3 sequence (O75469 whole entry): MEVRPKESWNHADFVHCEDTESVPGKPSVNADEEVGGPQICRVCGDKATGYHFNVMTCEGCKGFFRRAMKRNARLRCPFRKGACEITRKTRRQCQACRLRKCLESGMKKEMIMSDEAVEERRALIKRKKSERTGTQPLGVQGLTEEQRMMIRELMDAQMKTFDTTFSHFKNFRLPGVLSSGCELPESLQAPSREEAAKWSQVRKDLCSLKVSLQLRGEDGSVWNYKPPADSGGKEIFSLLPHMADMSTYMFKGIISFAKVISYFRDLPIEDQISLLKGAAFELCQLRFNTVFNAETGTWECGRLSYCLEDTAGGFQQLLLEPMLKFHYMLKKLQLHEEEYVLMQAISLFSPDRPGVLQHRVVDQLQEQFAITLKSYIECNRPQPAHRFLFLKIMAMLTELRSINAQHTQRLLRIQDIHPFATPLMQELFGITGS
The experiment in a line: Activity at PXR by cell based assay. In kind it is functional.

A further data set has as its system Hepatocyte. Put plainly: Induction on FAS gene expression in human primary hepatocytes at 1 uM. Type of data set: functional, cell-based. The method, boiled down: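 Primary human hepatocytes treated with 1 µM compound; FAS mRNA measured by TaqMan-based qRT-PCR.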

Retinoid X receptor (Homo sapiens), sequence (P19793 whole entry, looked up): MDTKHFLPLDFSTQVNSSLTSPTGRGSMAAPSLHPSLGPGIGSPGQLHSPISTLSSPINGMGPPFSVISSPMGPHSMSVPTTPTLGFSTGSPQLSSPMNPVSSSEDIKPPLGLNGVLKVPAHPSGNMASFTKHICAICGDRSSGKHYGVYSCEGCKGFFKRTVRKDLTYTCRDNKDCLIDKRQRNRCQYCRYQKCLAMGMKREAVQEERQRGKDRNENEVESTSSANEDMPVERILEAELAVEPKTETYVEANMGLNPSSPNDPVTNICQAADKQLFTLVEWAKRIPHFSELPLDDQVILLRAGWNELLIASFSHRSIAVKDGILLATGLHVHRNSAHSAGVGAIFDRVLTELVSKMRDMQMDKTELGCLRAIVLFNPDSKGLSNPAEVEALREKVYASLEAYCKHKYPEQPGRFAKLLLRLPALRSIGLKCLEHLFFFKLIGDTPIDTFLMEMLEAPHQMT
Retinoid X receptor (Homo sapiens), sequence (P28702 whole entry, looked up): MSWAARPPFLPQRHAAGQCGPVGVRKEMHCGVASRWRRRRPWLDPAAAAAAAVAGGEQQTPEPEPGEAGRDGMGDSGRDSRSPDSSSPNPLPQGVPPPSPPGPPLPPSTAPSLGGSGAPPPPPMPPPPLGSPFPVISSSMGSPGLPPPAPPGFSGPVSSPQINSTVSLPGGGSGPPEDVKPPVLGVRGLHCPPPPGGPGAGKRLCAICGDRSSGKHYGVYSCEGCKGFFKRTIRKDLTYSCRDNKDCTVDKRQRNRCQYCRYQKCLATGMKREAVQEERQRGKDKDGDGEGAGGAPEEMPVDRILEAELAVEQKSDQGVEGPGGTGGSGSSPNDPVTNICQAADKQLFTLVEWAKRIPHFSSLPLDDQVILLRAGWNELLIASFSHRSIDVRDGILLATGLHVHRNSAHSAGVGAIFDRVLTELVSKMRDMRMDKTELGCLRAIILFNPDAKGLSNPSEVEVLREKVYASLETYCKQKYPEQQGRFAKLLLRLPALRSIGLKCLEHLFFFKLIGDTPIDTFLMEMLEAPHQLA
Retinoid X receptor (Homo sapiens), sequence (P48443 whole entry, looked up): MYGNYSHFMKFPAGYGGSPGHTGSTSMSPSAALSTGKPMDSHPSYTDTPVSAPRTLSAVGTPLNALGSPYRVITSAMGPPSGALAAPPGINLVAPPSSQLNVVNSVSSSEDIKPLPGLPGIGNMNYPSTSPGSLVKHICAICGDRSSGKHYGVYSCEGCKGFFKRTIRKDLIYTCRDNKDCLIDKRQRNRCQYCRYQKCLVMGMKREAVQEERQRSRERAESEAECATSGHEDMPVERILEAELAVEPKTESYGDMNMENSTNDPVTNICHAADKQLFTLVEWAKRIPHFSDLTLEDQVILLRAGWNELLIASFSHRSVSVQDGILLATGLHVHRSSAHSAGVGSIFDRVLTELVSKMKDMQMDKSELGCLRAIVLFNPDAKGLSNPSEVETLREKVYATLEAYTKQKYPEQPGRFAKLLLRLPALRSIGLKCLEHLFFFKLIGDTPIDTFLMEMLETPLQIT

Consider `COc1cccc(C2SC(c3ccc(Cl)cc3)=NN2C(=O)c2c(F)cc(F)cc2F)c1OC` (racemic), for which the outcome in the data set on Macrophage [1] and in the data set with Macrophage [4] was Active. Moreover, in data set [2], the Efficacy was found to be 82%. Further, the outcome (in [3]; in data set [6]; with Hepatocyte) was inactive. Also, in data set [5], the clearance was determined as 12.2 mL/min/kg. In data set [7], this compound had a half-life of 6.7 h. This compound also gave an AUC in data set [8] of 7140 ng·h/mL. Further, in data set [9], the Activity result was “Not Active”.

Usually clearance stands for a measure of how efficiently the substance is removed, as volume per time. A lower clearance goes with inefficient removal. One may read the half-life as how long it takes for the measured level to halve. A higher half-life goes with slow decline. By AUC is commonly meant concentration integrated over time.

Source of the values: ChEMBL document CHEMBL1148736, “N-Acylthiadiazolines, a new class of liver X receptor agonists with selectivity for LXRbeta” (J Med Chem, 2007).
